{"source": "paper PMC6939458", "about": "(Cancer cell, 2019)", "key": {"[1]": {"system": "MycCaP organoids and FVB mouse prostate organoids", "experiment": "Prostate organoid culture", "assay_type": "cell-based", "details": "4 days treatment", "procedure,_shortened": "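Prostate lobes from 8–10-week-old FVB males were minced and digested with collagenase in RPMI1640/10% FBS for 2 hr at 37 °C. Trypsin and DNase I followed, then a 40 μm strainer. Cells were plated on ultra-low-attachment plates: 5,000 normal cells or 1000 MycCaP cells per 100 μl, with media added at day 4. Organoids formed by day 7 (normal) or day 4 (MycCaP). They were pelleted, resuspended in media with compound or DMSO, and imaged in bright field 4 days after treatment.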"}, "MycCaP cells": {"system": "MycCaP cells", "experiment": "Caspase-3 and immunogenic cell death assays in MycCaP cells", "assay_type": "cell-based, mouse", "procedure,_shortened": "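MycCaP cells exposed to 4 μM test compound for 72 hr; supernatants collected. Secreted ATP read by bioluminescent kit and HMGB1 by ELISA, with cell counts taken for quantification. Surface calreticulin: cells stained with rabbit anti-calreticulin (1:1000, 60 min), then Alexa Fluor 488 anti-rabbit (1 μg/ml), read by flow cytometry.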"}, "MAX/MAX homodimer": {"biological_target": "MAX/MAX homodimer (Homo sapiens, UniProt P61244)", "sequence (P61244 whole entry)": "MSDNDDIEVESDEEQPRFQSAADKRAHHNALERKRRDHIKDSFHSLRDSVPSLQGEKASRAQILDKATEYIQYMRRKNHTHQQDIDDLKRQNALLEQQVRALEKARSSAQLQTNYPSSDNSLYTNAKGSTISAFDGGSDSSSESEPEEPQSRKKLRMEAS", "experiment": "EMSA, MAX/MAX homodimer binding to E-box DNA", "assay_type": "biochemical"}, "[2]": {"system": "human prostate cancer patient derived xenografts", "experiment": "Prostate cancer PDX model", "assay_type": "in vivo, mouse", "details": "55 mg/kg/day, 3 consecutive days a week for 2 weeks", "procedure,_shortened": "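Minced fragments (~10 mm²) of prostate PDX TM00298 were implanted into the flanks of male NSG mice. Once grafts were measurable, test compound was given i.p. at 55 mg/kg/day on 3 consecutive days a week for two weeks. Tumour growth was expressed as percentage, n = 9 or 10 grafts.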"}, "γ-H2AX": {"system": "γ-H2AX", "experiment": "γ-H2AX staining", "assay_type": "cell-based, human", "details": "10 μM, 24-hour treatment", "procedure,_shortened": "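PC3 cells were fixed in 4% PFA and permeabilised with 0.5% Triton-X. They were then stained with anti-phospho-histone H2A.X (Ser139) antibody at 1:1000.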"}, "MycCaP tumor allografts": {"system": "MycCaP tumor allografts", "experiment": "MycCaP allograft/xenograft mouse model", "assay_type": "in vivo", "procedure,_shortened": "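Male FVB (allograft) or NSG (xenograft) mice, 6–8 weeks, ~25 g, acclimated >4 days. Injected s.c. in flanks with 1 × 10⁶ MycCaP E-box-luciferase cells in 100 μl Matrigel. Tumors followed by caliper ((length × width × width)/2) and by bioluminescent imaging after i.p. substrate injection. Body weight recorded. Tumor tissue assessed by H&E and immunofluorescence for Ki67, MYC pT58 and PD-L1.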"}, "[3]": {"details": "MycCaP E-box-Luc allografts, i.p."}, "[4]": {"details": "MycCaP tumor tissue after treatment"}, "[5]": {"details": "MycCaP tumors post-361 treatment"}}}
{"smiles": "Cn1nc(C(F)(F)F)cc1-c1ccc(OCc2ccc(Cl)cc2)c(-c2cc(C(F)(F)F)cc(C(F)(F)F)c2)c1O", "note": "[Compound 361, 6-((4-chlorobenzyl)oxy)-3-(1-methyl-3-(trifluoromethyl)-1H-pyrazol-5-yl)-3’,5’-bis(trifluoromethyl)-[1,1’-biphenyl]-2-ol]", "values": [{"measurement": "sensitivity of MycCaP versus normal prostate organoids", "setting": "[1]", "value": "more sensitive"}, {"measurement": "markers of immunogenic cell death", "setting": "MycCaP cells; 4 μM, 72 hr", "value": "significant upregulation of cell surface calreticulin expression, and release of HMGB1 and ATP"}, {"measurement": "cancer cell death, caspase-3", "setting": "MycCaP cells; 6 μM", "value": "induces cancer cell death with activated caspase-3 expression"}, {"measurement": "MAX/MAX homodimer binding to E-box DNA", "setting": "MAX/MAX homodimer", "value": "but not the closely related MAX/MAX homodimer"}, {"measurement": "anti-tumor efficacy", "setting": "[2]", "value": "confirmed 361 anti-tumor efficacy"}, {"measurement": "induction of γ-H2AX", "setting": "γ-H2AX", "value": "did not observe induction"}, {"measurement": "tumor inhibitory effect, FVB versus NSG mice", "setting": "MycCaP tumor allografts; 50 mg/kg/day for 4 days", "value": "stronger tumor inhibitory effect in immunocompetent FVB mice"}, {"measurement": "tumor immune cells by flow cytometry", "setting": "MycCaP tumor allografts; 50 mg/kg/day, 2 days on/2 days off for 2 rounds", "value": "an increase in CD3^+CD4^+ and CD3^+CD8^+ T cells, IFNγ-expressing CD4^+ and CD8^+ T cells, TNFα-expressing CD8^+ cells, dendritic cells and NK cells"}, {"measurement": "body weight", "setting": "MycCaP tumor allografts; 70 mg/kg/day", "value": "without additional loss in mouse body weight"}, {"measurement": "body weight loss", "setting": "MycCaP tumor allografts; 100 mg/kg/day, average", "value": 10, "unit": "%"}, {"measurement": "tumor growth, combination with anti-PD1", "setting": "MycCaP tumor allografts; 361 50 mg/kg/day 2 days then anti-PD1 100 μg/d 2 days, 4 cycles", "value": "synergistic suppression of tumor growth"}, {"measurement": "tumor growth", "setting": "MycCaP tumor allografts; FVB mice, established MycCaP allografts, 100 mg/kg/day", "value": "induced tumor regression"}, {"measurement": "E-box luciferase activity in vivo", "setting": "MycCaP tumor allografts; [3]", "value": "significantly reduced"}, {"measurement": "tumor size, rapid in vivo screen", "setting": "MycCaP tumor allografts; [3]", "value": "significantly reduced"}, {"measurement": "Ki67 proliferation marker in tumor tissues", "setting": "MycCaP tumor allografts; [4]", "value": "decreased"}, {"measurement": "MYC pT58 level in tumor tissues", "setting": "MycCaP tumor allografts; [4]", "value": "increased"}, {"measurement": "PD-L1 expression on tumor cells", "setting": "MycCaP tumor allografts; [5]", "value": "upregulation of PD-L1 expression"}, {"measurement": "tumor infiltration of CD3+ T cells", "setting": "MycCaP tumor allografts; [5]", "value": "enhanced tumor infiltration of CD3^+ T cells"}, {"measurement": "tolerability", "setting": "MycCaP tumor allografts; combination study dose, 50 mg/kg/day 2 days on/off", "value": "well-tolerated"}, {"measurement": "tumor growth", "setting": "MycCaP tumor allografts; treatment re-started at 70 mg/kg/day", "value": "effective in controlling tumor growth"}]}
